Data taken from ChEMBL document CHEMBL2021903, “3-Deoxy-3,4-dehydro analogs of XM462. Preparation and activity on sphingolipid metabolism and cell fate” (Bioorg Med Chem, 2012).
Calls of active or inactive are those of the source. The rule behind the calls is not given here.

Experiments:
[1] = target: T1, Acid ceramidase (Homo sapiens) (UniProt Q13510); assay: Inhibition of aCDase in Moh.pAS AcCer10X cells using RBM14C16 as substrate at 16 uM after 1 hr by HPLC-FD analysis; format: cell-based
T1 sequence (whole entry): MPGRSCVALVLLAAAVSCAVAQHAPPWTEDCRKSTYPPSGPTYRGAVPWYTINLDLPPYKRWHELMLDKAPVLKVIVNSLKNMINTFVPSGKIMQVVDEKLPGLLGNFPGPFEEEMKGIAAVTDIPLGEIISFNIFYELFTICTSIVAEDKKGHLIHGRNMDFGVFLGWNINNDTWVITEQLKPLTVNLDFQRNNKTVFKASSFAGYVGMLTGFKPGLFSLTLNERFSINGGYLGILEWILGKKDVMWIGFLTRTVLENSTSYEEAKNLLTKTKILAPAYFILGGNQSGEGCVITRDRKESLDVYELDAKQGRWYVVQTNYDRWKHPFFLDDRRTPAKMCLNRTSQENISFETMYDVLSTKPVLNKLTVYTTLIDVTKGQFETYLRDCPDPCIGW

[2] = target: T1, Acid ceramidase (Homo sapiens); assay: Inhibition of aCDase using RBM14C16 as substrate at 16 uM after 1 hr by HPLC-FD analysis
HCT-116 = assay: Induction of apoptosis in human HCT116 cells at 30 uM after 14 hrs by Annexin V-propidium iodide staining based flow cytometry; format: functional, cell-based
Procedure, shortened: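 HCT116 (clone 40–16) in low-glucose DMEM with 10% FBS and 1% penicillin–streptomycin, seeded 2.5×10⁵ cells/mL. After 24 h, medium replaced with compound-containing medium; ethanol vehicle to controls. After incubation, cells PBS-washed, trypsinized, stained with Annexin V and propidium iodide, analysed by flow cytometry. Mean ± SD, 3 experiments in triplicate.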

Compound | inhibition [1] [%] | inhibition [2] [%] | Activity (HCT-116)
CCCCCCCCCCCCC/C=C/[C@@H](O)[C@H](CO)NC(=O)C(C)(C)C | 50 | 50 | 
CCCCCCCCCCCCCCC[C@@H](O)[C@H](CO)NC(=O)C(C)(C)C | 50 | 50 | 
CCCCCCCCCCCCC/C=C/[C@@H](O)[C@H](CO)NC(=O)CCCCCCC |  |  | Active
